Converted amounts (≈) assume the structure as drawn. The source made the active and inactive calls. No cut-off for these calls is given here.
Experiments:
[1] = test system: Pseudomonas aeruginosa; test: Induction of ampC mRNA expression in Pseudomonas aeruginosa PAO1 at 50 ug/ml relative to untreated control; type: functional
How it was run: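 The inducer was given at 50 μg/ml for 3 h, with an untreated comparison. RNA from log-phase LB cultures was DNase-treated, and ampC expression was quantified by real-time RT-PCR normalized to rpsL. Values are the mean of at least three independent duplicate experiments.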

[2] = test system: Pseudomonas aeruginosa; test: Antimicrobial activity against Pseudomonas aeruginosa PAO1 by broth microdilution method; type: functional
How it was run: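 MICs against strain PAO1 by standard CLSI broth microdilution (M100-S18).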

[3] = test system: Pseudomonas aeruginosa; test: Bactericidal activity against Pseudomonas aeruginosa PAO1 assessed as reduction in viable bacterial count at 2 X MIC after 8 hrs by time-kill analysis; type: functional
How it was run: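 PAO1 grown overnight in Mueller-Hinton broth, diluted 1/100 and grown at 37°C, 180 rpm to mid-log phase (OD600 0.2). Then inoculated into MHB with 0, 0.5×, 1×, 2× or 4× MIC to an initial OD600 of 0.01 (ca. 10^7 CFU/ml). Viable counts taken by plating serial dilutions on MH agar over 8 h. Triplicate experiments, mean ± SD.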

[4] = test system: Pseudomonas aeruginosa; test: Induction of ampC mRNA expression in Pseudomonas aeruginosa PAO1 at 0.25 X MIC relative to untreated control; type: functional
How it was run: (§1)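 Cells were exposed for 3 h to subinhibitory drug (1/2 or 1/4 MIC), alongside untreated cells. RNA was taken from log-phase LB cultures and DNase-treated (2 U, 30 min, 37°C). ampC mRNA was measured by real-time RT-PCR and normalized to rpsL. Values are the mean relative expression from at least three independent duplicate experiments.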

[5] = test system: Pseudomonas aeruginosa; test: Induction of ampC mRNA expression in Pseudomonas aeruginosa PAO1 at 0.5 X MIC relative to untreated control; type: functional; how it was run: as §1
[6] = Inhibition of Pseudomonas aeruginosa PAO1 PBP1b by SDS-PAGE
How it was run: (§2)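 Membranes were prepared from late-log (OD600 1) LB cultures by sonication and two rounds of 150,000 × g ultracentrifugation in 20 mM KH2PO4-140 mM NaCl, pH 7.5. Membranes were preincubated 30 min at 37°C with drug (0.0156–2 μg/ml), then labeled with 25 μM Bocillin FL. Samples were run on SDS-PAGE and read by fluorescence (ex 488/em 530 nm). IC50 values come from triplicate experiments.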

[7] = Inhibition of Pseudomonas aeruginosa PAO1 PBP1c by SDS-PAGE; how it was run: as §2
[8] = Inhibition of Pseudomonas aeruginosa PAO1 PBP2 by SDS-PAGE; how it was run: as §2
[9] = Inhibition of Pseudomonas aeruginosa PAO1 PBP3 by SDS-PAGE; how it was run: as §2
[10] = Inhibition of Pseudomonas aeruginosa PAO1 PBP4 by SDS-PAGE; how it was run: as §2
[11] = Inhibition of Pseudomonas aeruginosa PAO1 PBP5/6 by SDS-PAGE; how it was run: as §2
[12] = test system: Pseudomonas aeruginosa; test: Antimicrobial activity against Pseudomonas aeruginosa PAO1 assessed as appearance of long filaments at 0.5 X MIC after 2 hrs by Live/dead cell viability assay; type: functional, organism-based
[13] = test system: Pseudomonas aeruginosa; test: Antimicrobial activity against Pseudomonas aeruginosa PAO1 at 4 X MIC after 8 hrs by Live/dead cell viability assay; type: functional, organism-based
[14] = test system: Pseudomonas aeruginosa; test: Bactericidal activity against Pseudomonas aeruginosa PAO1 assessed as reduction in viable bacterial count at MIC after 8 hrs by time-kill analysis; type: functional
How it was run: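 Overnight MHB cultures were diluted 1/100 and grown at 37°C, 180 rpm to OD600 0.2. Flasks of MHB with 0, 0.5×, 1×, 2× or 4× MIC were inoculated to OD600 0.01 (ca. 10^7 CFU/ml). Viable counts were followed over 8 h by plating serial dilutions on MH agar, with OD600 also read. Values are the mean ± SD of triplicate runs.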

| SMILES | fold change (FC) [1] | MIC [2] | Activity [3] | fold change (FC) [4] | fold change (FC) [5] | IC50 [6] | IC50 [7] | IC50 [8] | IC50 [9] | IC50 [10] | IC50 [11] | Activity [12] | Activity [13] | fold change (FC) [14] |
| --- | --- | --- | --- | --- | --- | --- | --- | --- | --- | --- | --- | --- | --- | --- |
| CO[C@@]1(NC(=O)Cc2cccs2)C(=O)N2C(C(=O)O)=C(COC(N)=O)CS[C@@H]21 [CEFOXITIN] | 50 |  |  |  |  |  |  |  |  |  |  |  |  |  |
| CC(C)(O/N=C(\C(=O)N[C@@H]1C(=O)N2C(C(=O)[O-])=C(C[n+]3ccccc3)CS[C@H]12)c1csc(N)n1)C(=O)O [CEFTAZIDIME] |  | 1 µg/mL (≈ 1.83 µM) | >3 | 1.2 | 1.2 | 0.12 µg/mL (≈ 0.22 µM) | > 2 µg/mL | > 2 µg/mL | 0.04 µg/mL (≈ 0.0732 µM) | 1.23 µg/mL (≈ 2.25 µM) | > 2 µg/mL | Active | Active |  |
| Cn1c(N)c(NC(=O)NCCN)c[n+]1CC1=C(C(=O)O)N2C(=O)[C@@H](NC(=O)/C(=N\OC(C)(C)C(=O)[O-])c3nsc(N)n3)[C@H]2SC1 [CEFTOLOZANE] |  | 0.5 µg/mL (≈ 0.75 µM) |  | 1.6 | 1.3 | 0.07 µg/mL (≈ 0.105 µM) | 0.64 µg/mL (≈ 0.96 µM) | 1.36 µg/mL (≈ 2.04 µM) | 0.02 µg/mL (≈ 0.03 µM) | 0.29 µg/mL (≈ 0.435 µM) | > 2 µg/mL | Active | Active | >3 |
| C[C@@H](O)[C@H]1C(=O)N2C(C(=O)O)=C(SCCNC=N)C[C@H]12 [IMIPENEM ANHYDROUS] |  | 1 µg/mL (≈ 3.34 µM) |  | 193.2 | 269.5 | 0.13 µg/mL (≈ 0.434 µM) | 0.08 µg/mL (≈ 0.267 µM) | 0.08 µg/mL (≈ 0.267 µM) | 0.12 µg/mL (≈ 0.401 µM) | 0.02 µg/mL (≈ 0.0668 µM) | 0.2 µg/mL (≈ 0.668 µM) | Active | Active |  |

Source: ChEMBL document CHEMBL1649308, “Affinity of the new cephalosporin CXA-101 to penicillin-binding proteins of Pseudomonas aeruginosa” (Antimicrob Agents Chemother, 2010)
